Assay results: ChEMBL document CHEMBL1671809, “Discovery of phosphoric acid mono-{2-[(E/Z)-4-(3,3-dimethyl-butyrylamino)-3,5-difluoro-benzoylimino]-thiazol-3-ylmethyl} ester (Lu AA47070): a phosphonooxymethylene prodrug of a potent and selective hA(2A) receptor antagonist” (J Med Chem, 2011)

Columns and labels:
Hepatocyte [1] = experiment: Intrinsic clearance in human hepatocytes at 0.2 uM after 60 mins; format: ADME, cell-based, Liver; conditions: 1 h
In short: (§1)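 Pooled cryopreserved hepatocytes: human (three donors), male Sprague-Dawley rat (two donors), male beagle dog (two donors). Cells at 10^6/mL in DMEM with 5 mM HEPES, 37 C, 15 min preincubation; compound at 0.2 μM. Samples at 0-60 min, depletion by LC-MS/MS. t1/2 scaled to CLint with 120 (human, rat) or 240 (dog) million cells/g liver. n = 1.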

Cytochrome P450 2D6 = Cytochrome P450 2D6 (Homo sapiens, UniProt P10635); experiment: Inhibition of recombinant CYP2D6 after 45 mins; format: ADME
In short: (§2)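 Recombinant CYP supersomes incubated in phosphate buffer with eight compound concentrations (40-0.02 μM) and fluorogenic substrates. CYP1A2: 7-ethoxy-3-cyanocoumarin 10 μM, 28 min. CYP2C19: same substrate 50 μM, 45 min. CYP2D6: AMMC 3 μM, 45 min. CYP3A4: resorufin benzyl ether 100 μM, 30 min. Fluorescent metabolite read; IC50 relative to uninhibited controls.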

Cytochrome P450 2C19 = Cytochrome P450 2C19 (Homo sapiens, UniProt P33261); experiment: Inhibition of recombinant CYP2C19 after 45 mins; format: ADME; in short: as §2
[2] = Terminal half life in Sprague-Dawley rat at 0.5 mg/kg, iv and 1 mg/kg, po; format: ADME, organism-based; conditions: in vivo
In short: (§3)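 Awake Sprague-Dawley rats carrying a carotid catheter were dosed with 0.5 mg/kg iv or 1 mg/kg po in aqueous 25% cremophore, n = 3 per route. Ten 100 μL blood samples were collected automatically over 20 h. Plasma was assayed by HTLC-MS/MS. Parameters came from a two-compartment model with first-order absorption (po) and elimination.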

Adenosine receptor A2a = Adenosine receptor A2a (Homo sapiens, UniProt P29274); experiment: Displacement of [3H]-ZM241385 from human adenosine A2A receptor expressed in high five cells after 30 mins by scintillation counting
[3] = Primary phase half life in Sprague-Dawley rat at 0.5 mg/kg, iv and 1 mg/kg, po; format: ADME, organism-based; conditions: in vivo; in short: as §3
[4] = Apparent permeability from basolateral to apical side in human Caco2 cells at 1 uM after 21 to 28 days; format: ADME, cell-based; conditions: caco-2
In short: (§4)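 Caco-2 cells grown 21-28 days on permeable filters. A 2 mM DMSO stock was diluted into Hanks-HEPES pH 7.4. Dosing solution went into the apical (A-B) or basolateral (B-A) chamber, and the opposite chamber was sampled over 240 min with buffer replacement. Efflux ratio = Papp,B-A/Papp,A-B. Mean ± SD, n = 3.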

Mus musculus = experiment: Displacement of [3H]SCH58261 from po dosed NMRI mouse striatum by liquid scintillation counting; format: functional
Cytochrome P450 2C9 = Cytochrome P450 2C9 (Homo sapiens, UniProt P11712); experiment: Inhibition of recombinant CYP2C9 after 45 mins; format: ADME
[5] = Protein binding in dog serum at 1 uM after 60 mins by LC/MS-MS; format: ADME, cell-free, Canis lupus familiaris; conditions: read-out: PPB (converted)
Cytochrome P450 1A2 = molecular target: T1, Cytochrome P450 1A2 (Homo sapiens, UniProt P05177); experiment: Inhibition of recombinant CYP1A2 after 28 mins; format: ADME; in short: as §2
T1 sequence (P05177 whole entry): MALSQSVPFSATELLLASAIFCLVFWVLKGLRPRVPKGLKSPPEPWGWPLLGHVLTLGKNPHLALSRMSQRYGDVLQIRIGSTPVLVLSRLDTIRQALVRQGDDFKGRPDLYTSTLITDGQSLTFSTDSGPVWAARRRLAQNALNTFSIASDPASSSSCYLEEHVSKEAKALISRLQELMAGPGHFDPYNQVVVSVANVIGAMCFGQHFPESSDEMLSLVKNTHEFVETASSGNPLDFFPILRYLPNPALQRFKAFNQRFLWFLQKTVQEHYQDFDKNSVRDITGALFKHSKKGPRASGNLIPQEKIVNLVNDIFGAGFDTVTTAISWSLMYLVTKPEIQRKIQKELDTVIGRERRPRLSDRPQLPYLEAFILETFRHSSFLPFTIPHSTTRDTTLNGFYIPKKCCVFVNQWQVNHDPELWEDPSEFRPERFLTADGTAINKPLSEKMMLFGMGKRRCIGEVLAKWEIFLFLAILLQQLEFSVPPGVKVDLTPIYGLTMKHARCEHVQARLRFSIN

[6] = molecular target: T2, Adenosine receptor A3 (Homo sapiens) (UniProt P0DMS8); experiment: Displacement of [3H]-AB-MECA from human recombinant adenosine A3 receptor expressed in CHO-K1 cells at 10 uM after 60 mins; format: cell-based
T2 sequence (whole entry): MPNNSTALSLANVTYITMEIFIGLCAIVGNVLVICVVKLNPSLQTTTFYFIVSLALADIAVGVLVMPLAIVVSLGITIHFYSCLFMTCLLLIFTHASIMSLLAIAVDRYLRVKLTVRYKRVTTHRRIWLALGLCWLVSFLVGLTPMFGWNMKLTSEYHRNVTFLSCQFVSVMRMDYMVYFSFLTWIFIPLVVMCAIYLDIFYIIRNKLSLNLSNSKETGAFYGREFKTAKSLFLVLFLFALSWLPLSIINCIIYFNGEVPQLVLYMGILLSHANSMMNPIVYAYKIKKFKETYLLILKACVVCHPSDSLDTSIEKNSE

[7] = Oral bioavailability in Sprague-Dawley rat at 1 mg/kg; format: ADME, organism-based; conditions: in vivo; in short: as §3
Hepatocyte [8] = experiment: Intrinsic clearance in rat hepatocytes at 0.2 uM after 60 mins; format: ADME, cell-based, Liver; conditions: 1 h; in short: as §1
[9] = Volume of distribution at steady state in Sprague-Dawley rat at 0.5 mg/kg, iv and 1 mg/kg, po; format: ADME, organism-based; conditions: in vivo, read-out: Vdss; in short: as §3
[10] = Protein binding in human serum at 1 uM after 60 mins by LC/MS-MS; format: ADME, cell-free; conditions: read-out: PPB (converted)
Cytochrome P450 3A4 = Cytochrome P450 3A4 (Homo sapiens, UniProt P08684); experiment: Inhibition of recombinant CYP3A4 after 30 mins; format: ADME
In short: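 Recombinant CYP supersomes incubated in phosphate buffer with eight compound concentrations (40-0.02 μM) and fluorogenic substrates. CYP3A4: resorufin benzyl ether 100 μM, 30 min. Fluorescent metabolite read; IC50 relative to uninhibited controls.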

[11] = Apparent permeability from apical to basolateral side in human Caco2 cells at 1 uM after 21 to 28 days; format: ADME, cell-based; conditions: caco-2; in short: as §4
Adenosine receptor A2b = molecular target: T3, Adenosine receptor A2b (Homo sapiens, UniProt P29275); experiment: Displacement of [3H]-MRS1754 from human recombinant adenosine A2B receptor expressed in HEK293 cells after 120 mins
T3 sequence (P29275 whole entry): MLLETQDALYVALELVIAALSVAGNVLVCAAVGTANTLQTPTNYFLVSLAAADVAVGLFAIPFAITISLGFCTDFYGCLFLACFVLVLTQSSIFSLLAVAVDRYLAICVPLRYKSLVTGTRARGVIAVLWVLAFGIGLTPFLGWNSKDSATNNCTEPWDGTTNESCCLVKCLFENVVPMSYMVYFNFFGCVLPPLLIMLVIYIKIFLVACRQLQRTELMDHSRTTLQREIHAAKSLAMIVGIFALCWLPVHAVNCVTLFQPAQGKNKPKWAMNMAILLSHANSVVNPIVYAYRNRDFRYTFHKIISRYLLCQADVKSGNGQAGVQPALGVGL

Sequence of Cytochrome P450 3A4 (P08684 whole entry): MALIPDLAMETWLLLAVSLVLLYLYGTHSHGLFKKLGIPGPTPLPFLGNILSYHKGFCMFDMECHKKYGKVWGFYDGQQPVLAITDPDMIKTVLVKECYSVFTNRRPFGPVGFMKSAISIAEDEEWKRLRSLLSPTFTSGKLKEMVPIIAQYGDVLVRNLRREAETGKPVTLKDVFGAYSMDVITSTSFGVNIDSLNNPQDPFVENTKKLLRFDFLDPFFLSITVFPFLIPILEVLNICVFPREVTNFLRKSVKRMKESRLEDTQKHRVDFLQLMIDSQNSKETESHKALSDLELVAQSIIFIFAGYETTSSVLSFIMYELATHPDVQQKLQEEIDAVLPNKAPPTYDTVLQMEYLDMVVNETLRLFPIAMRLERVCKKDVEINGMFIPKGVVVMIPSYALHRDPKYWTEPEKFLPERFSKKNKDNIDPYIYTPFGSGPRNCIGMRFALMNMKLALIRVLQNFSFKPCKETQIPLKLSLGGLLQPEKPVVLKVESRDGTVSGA
Sequence of Cytochrome P450 2C19 (P33261 whole entry): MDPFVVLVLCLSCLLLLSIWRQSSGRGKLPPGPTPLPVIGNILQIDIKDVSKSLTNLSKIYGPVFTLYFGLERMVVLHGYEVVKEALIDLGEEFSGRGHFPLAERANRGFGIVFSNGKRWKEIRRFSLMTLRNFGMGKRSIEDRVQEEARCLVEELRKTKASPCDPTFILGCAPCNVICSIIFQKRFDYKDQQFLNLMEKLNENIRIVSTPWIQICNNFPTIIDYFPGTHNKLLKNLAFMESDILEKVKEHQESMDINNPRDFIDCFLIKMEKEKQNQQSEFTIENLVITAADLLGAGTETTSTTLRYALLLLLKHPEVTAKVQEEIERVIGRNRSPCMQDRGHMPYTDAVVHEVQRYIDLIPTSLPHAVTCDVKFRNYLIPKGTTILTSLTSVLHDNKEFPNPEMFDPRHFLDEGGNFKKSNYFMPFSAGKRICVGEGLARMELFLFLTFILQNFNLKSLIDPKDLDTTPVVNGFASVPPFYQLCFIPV
Sequence of Cytochrome P450 2D6 (P10635 whole entry): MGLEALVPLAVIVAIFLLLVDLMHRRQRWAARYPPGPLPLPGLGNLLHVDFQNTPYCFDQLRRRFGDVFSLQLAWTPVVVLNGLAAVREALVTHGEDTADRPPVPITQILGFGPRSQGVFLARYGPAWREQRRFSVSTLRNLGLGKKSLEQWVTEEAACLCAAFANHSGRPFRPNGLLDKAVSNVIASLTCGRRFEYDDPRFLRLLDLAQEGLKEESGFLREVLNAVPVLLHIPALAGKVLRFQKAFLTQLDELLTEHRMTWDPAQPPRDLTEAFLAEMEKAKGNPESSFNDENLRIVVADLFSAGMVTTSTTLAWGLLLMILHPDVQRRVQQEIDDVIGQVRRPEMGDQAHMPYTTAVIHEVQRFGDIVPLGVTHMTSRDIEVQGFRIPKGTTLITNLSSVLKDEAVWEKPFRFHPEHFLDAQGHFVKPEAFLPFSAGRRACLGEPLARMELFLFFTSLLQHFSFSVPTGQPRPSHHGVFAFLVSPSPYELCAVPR
Sequence of Cytochrome P450 2C9 (P11712 whole entry): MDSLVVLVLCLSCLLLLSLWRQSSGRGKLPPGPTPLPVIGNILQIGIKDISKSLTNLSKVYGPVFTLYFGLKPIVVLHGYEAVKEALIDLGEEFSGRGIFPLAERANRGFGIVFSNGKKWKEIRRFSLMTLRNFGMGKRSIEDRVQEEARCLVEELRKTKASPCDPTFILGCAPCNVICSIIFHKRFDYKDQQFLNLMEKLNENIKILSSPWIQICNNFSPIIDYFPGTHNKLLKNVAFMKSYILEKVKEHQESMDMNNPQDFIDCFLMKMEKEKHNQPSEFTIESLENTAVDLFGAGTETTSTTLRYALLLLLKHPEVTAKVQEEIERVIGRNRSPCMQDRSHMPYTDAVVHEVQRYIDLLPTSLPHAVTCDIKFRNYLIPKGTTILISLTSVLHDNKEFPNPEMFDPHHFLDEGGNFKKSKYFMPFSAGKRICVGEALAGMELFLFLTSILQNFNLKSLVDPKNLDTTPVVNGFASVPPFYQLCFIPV
Sequence of Adenosine receptor A2a (P29274 whole entry): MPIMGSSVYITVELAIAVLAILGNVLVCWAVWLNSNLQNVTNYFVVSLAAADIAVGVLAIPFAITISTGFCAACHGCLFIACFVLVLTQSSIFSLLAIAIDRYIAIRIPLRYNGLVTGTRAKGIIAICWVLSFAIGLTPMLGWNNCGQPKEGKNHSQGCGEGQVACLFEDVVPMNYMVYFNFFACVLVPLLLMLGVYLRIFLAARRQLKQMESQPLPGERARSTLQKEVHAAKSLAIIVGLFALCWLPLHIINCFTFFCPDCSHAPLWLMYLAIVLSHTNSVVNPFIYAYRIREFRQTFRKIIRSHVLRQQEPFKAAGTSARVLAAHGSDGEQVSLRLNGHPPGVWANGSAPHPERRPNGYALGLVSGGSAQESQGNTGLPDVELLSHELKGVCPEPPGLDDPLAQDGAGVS

- CL (Hepatocyte [1]): 600 mL/min
- IC50 (Cytochrome P450 2D6): > 40 µM
- IC50 (Cytochrome P450 2C19): > 40 µM
- half-life [2]: 7.8 h
- Ki (Adenosine receptor A2a): 0.0059 µM
- half-life [3]: 1.2 h
- Papp B→A at 1 µM [4]: 67 ×10⁻⁶ cm/s
- Activity (Mus musculus): Dose-dependent effect
- IC50 (Cytochrome P450 2C9): > 40 µM
- fraction unbound at 1 h, 1 µM [5]: 0.13
- IC50 (Cytochrome P450 1A2): > 40 µM
- inhibition [6]: 36%
- bioavailability [7]: 88%
- CL (Hepatocyte [8]): 12 mL/min
- Vd [9]: 1 L/kg
- fraction unbound at 1 h, 1 µM [10]: 0.15
- IC50 (Cytochrome P450 3A4): > 40 µM
- Papp A→B at 1 µM [11]: 88 ×10⁻⁶ cm/s
- Ki (Adenosine receptor A2b): 0.26 µM
SMILES: CC(C)(C)CC(=O)Nc1c(F)cc(C(=O)Nc2nccs2)cc1F
- ED50 (Mus musculus): 1.1 mg/kg
